The source made the active and inactive calls. No cut-off for these calls is given here. Where a SMILES comes first, the peptide text is derived from it. [ ]: non-standard residue; d: D form. The star is where a group is joined. Hexanoyl(6-N3) = [N-]=[N+]=NCCCCCC(=O)*; Azidoacetyl = [N-]=[N+]=NCC(=O)*; X1 = C#CCCCCOCCOCCOCCOCCOCC(=O)*; Nle = CCCC[C@H](N)C(=O)O
Columns and labels:
[1] = target: T1, Gastrin/cholecystokinin type B receptor (Homo sapiens) (UniProt P32239); test: Displacement of Eu-DTPA-PEGO-CCK4 from human cholecystokinin 2 receptor overexpressed in HEK-293 cells co-expressing human MC4R after 1 hr by time resolved fluorescence-based competition binding assay relative to acetylated […]; type: cell-based; conditions: HEK293
T1 sequence (whole entry): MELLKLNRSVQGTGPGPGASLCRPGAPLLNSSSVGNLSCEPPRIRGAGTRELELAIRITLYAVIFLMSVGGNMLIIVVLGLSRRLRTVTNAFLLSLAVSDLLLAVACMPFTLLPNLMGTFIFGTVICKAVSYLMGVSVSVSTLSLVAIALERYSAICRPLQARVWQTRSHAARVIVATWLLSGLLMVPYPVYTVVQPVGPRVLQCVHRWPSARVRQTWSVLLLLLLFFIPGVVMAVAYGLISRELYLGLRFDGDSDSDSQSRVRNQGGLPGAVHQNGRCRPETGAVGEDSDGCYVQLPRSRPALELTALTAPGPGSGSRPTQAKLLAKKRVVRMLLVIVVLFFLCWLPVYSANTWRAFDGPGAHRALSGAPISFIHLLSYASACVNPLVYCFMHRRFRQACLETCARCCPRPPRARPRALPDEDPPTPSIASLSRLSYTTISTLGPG

[2] = target: T2, Gastrin/cholecystokinin type B receptor (Homo sapiens, UniProt P32239); test: (§1) Displacement of Eu-DTPA-PEGO-CCK4 from human cholecystokinin 2 receptor overexpressed in HEK-293 cells co-expressing human MC4R after 1 hr by time resolved fluorescence-based competition binding assay; type: cell-based, HEK293
T2 sequence (P32239 whole entry): T1 sequence (whole entry)
Summary of the method: (§2)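 HEK-293 cells engineered to co-express hCCK2R and hMC4R, grown in DMEM/10% FBS with zeocin and geneticin, seeded 240,000 per well in six-well plates. Each well received binding buffer (DMEM, HEPES, BSA, 1,10-phenanthroline, leupeptin, bacitracin, pH 7.4) containing 15 nM Eu probe plus competitor at 10^-12 to 10^-5 M. Incubation 1 h at 37 °C, then scraping, three washes, Enhancement Solution 1 h at 37 °C, Eu TRF read.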

[3] = Retention time of the compound by analytical HPLC method; type: physicochemical
[4] = Retention time of the compound by reverse phase HPLC analysis; type: physicochemical
[5] = target: T1, Gastrin/cholecystokinin type B receptor (Homo sapiens); test: as §1; type: cell-based; conditions: HEK293; summary of the method: as §2

SMILES	Retention_time [4] [min]	inhibition [5]	Ratio [1]	Ki [2] [nM]	Retention_time [3] [min]
CCCC[C@H](NC(=O)[C@H](Cc1c[nH]c2ccccc12)NC(=O)COCCOCCOCCOCCOCCCCc1cn(CCCCCCOc2cc(OCCCCCCn3cc(CCCCOCCOCCOCCOCCOCC(=O)N[C@@H](Cc4c[nH]c5ccccc45)C(=O)N[C@@H](CCCC)C(=O)N[C@@H](CC(=O)O)C(=O)N[C@@H](Cc4ccccc4)C(N)=O)nn3)cc(OCCCCCCn3cc(CCCCOCCOCCOCCOCCOCC(=O)N[C@@H](Cc4c[nH]c5ccccc45)C(=O)N[C@@H](CCCC)C(=O)N[C@@H](CC(=O)O)C(=O)N[C@@H](Cc4ccccc4)C(N)=O)nn3)c2)nn1)C(=O)N[C@@H](CC(=O)O)C(=O)N[C@@H](Cc1ccccc1)C(N)=O	19.8		0.2	30	25.12
C#CCCCCOCCOCCOCCOCCOCC(=O)N[C@@H](Cc1c[nH]c2ccccc12)C(=O)N[C@@H](CCCC)C(=O)N[C@@H](CC(=O)O)C(=O)N[C@@H](Cc1ccccc1)C(N)=O (X1-W[Nle]DF-NH2)	16.9				
CCCC[C@H](NC(=O)[C@H](Cc1c[nH]c2ccccc12)NC(=O)CCCCCn1cc(COc2cc(OCc3cn(CCCCCC(=O)N[C@@H](Cc4c[nH]c5ccccc45)C(=O)N[C@@H](CCCC)C(=O)N[C@@H](CC(=O)O)C(=O)N[C@@H](Cc4ccccc4)C(N)=O)nn3)cc(OCc3cn(CCCCCC(=O)N[C@@H](Cc4c[nH]c5ccccc45)C(=O)N[C@@H](CCCC)C(=O)N[C@@H](CC(=O)O)C(=O)N[C@@H](Cc4ccccc4)C(N)=O)nn3)c2)nn1)C(=O)N[C@@H](CC(=O)O)C(=O)N[C@@H](Cc1ccccc1)C(N)=O	16.6		2	3.7	22.42
CCCC[C@H](NC(=O)[C@H](Cc1c[nH]c2ccccc12)NC(C)=O)C(=O)N[C@@H](CC(=O)O)C(=O)N[C@@H](Cc1ccccc1)C(N)=O (Ac-W[Nle]DF-NH2)	13.3		1	6.1	17.47
CCCC[C@H](NC(=O)[C@H](Cc1c[nH]c2ccccc12)NC(=O)Cn1cc(CN(Cc2cn(CC(=O)N[C@@H](Cc3c[nH]c4ccccc34)C(=O)N[C@@H](CCCC)C(=O)N[C@@H](CC(=O)O)C(=O)N[C@@H](Cc3ccccc3)C(N)=O)nn2)Cc2cn(CC(=O)N[C@@H](Cc3c[nH]c4ccccc34)C(=O)N[C@@H](CCCC)C(=O)N[C@@H](CC(=O)O)C(=O)N[C@@H](Cc3ccccc3)C(N)=O)nn2)nn1)C(=O)N[C@@H](CC(=O)O)C(=O)N[C@@H](Cc1ccccc1)C(N)=O	15.1		5	1.2	21.18
NC(=O)[C@H](CO)NC(=O)CCCCCn1cc(CN(Cc2cn(CCCCCC(=O)N[C@@H](CO)C(N)=O)nn2)Cc2cn(CCCCCC(=O)N[C@@H](CO)C(N)=O)nn2)nn1		inactive			

Continued, in another order:

Retention_time [4] [min]	inhibition [5]	SMILES	Ratio [1]	Ki [2] [nM]	Retention_time [3] [min]
	inactive	NC(=O)[C@H](CO)NC(=O)CCCCCn1cc(COc2cc(OCc3cn(CCCCCC(=O)N[C@@H](CO)C(N)=O)nn3)cc(OCc3cn(CCCCCC(=O)N[C@@H](CO)C(N)=O)nn3)c2)nn1			
22.9		CCCC[C@H](NC(=O)[C@H](Cc1c[nH]c2ccccc12)NC(=O)COCC(=O)NCCCOCCOCCOCCCNC(=O)CN(CCN(CCN(CC(=O)O)CC(=O)O)CC(=O)O)CC(=O)O)C(=O)N[C@@H](CC(=O)O)C(=O)N[C@@H](Cc1ccccc1)C(N)=O			
14.6		CCCC[C@H](NC(=O)[C@H](Cc1c[nH]c2ccccc12)NC(=O)CN=[N+]=[N-])C(=O)N[C@@H](CC(=O)O)C(=O)N[C@@H](Cc1ccccc1)C(N)=O (Azidoacetyl-W[Nle]DF-NH2)			
17.7		CCCC[C@H](NC(=O)[C@H](Cc1c[nH]c2ccccc12)NC(=O)CCCCCN=[N+]=[N-])C(=O)N[C@@H](CC(=O)O)C(=O)N[C@@H](Cc1ccccc1)C(N)=O ({Hexanoyl(6-N3)}-W[Nle]DF-NH2)			
